Publication PMC3511619 (Journal of ethnopharmacology, 2012)
pIC50, pKd: −log10 of the molar value.

Experiments:
[1] = biological target: HCV NS5B (Hepatitis C virus genotype 1b, UniProt P26663); assay: RdRp assay; assay type: biochemical; details: for IC50, inhibition of NS5B RdRp activity in vitro: single isolates; for IC90: read-out: IC90, RdRp activity of HCV NS5B
[2] = tested on: HCV subgenomic replicon (HCV RNA) in MH14 cells; assay: Quantitation of HCV RNA by RT-PCR in MH14 cells; assay type: cell-based, Hepatitis C virus; details: for inhibition of HCV RNA replication: 500 μM; for HCV replication reduced: 100 μM
How it was run: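 MH14 cells carrying a stable HCV subgenomic replicon were kept at 37 °C, 5% CO2 in DMEM with 10% FBS, penicillin/streptomycin, glutamine and 300 μg/ml G418. Cells were grown 60 h with or without test compound dissolved in DMSO. Total RNA was TRIzol-extracted. HCV RNA was reverse-transcribed with an HCV-specific primer and PCR-amplified for 25 cycles (1 min each at 94, 52, 72 °C). GAPDH mRNA served as internal control.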

[3] = tested on: MH14 cells; assay: MTT assay; details: for effect on cell growth / influence on cell viability / toxicity: 48 h, MH14 cells; for influence on cell viability: 2 μM and 10 μM; for toxicity: 50 μM and 100 μM
[4] = tested on: HCV subgenomic replicon (NS5B, NS5A expression) in MH14 cells; assay type: cell-based, Hepatitis C virus; details: for viral replication reduced (first statement, Fig. 4 B, C): cell culture system; for inhibition at 100 µM: Hepatitis C virus, MH14, read-out: inhibition of NS5B
How it was run: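 MH14 cells with stably replicating HCV subgenomic replicon, grown at 37 °C, 5% CO2 in DMEM with 10% FBS, penicillin/streptomycin, glutamine and 300 μg/ml G418. Cells were exposed to DMSO-dissolved test compound for 48 h, washed, lysed in SDS buffer, boiled, and clarified. Blots were probed with anti-NS5B, NS5A or actin (1:500, overnight, 4 °C), then HRP secondary (1:5,000, 1 h). Chemiluminescent detection used β-actin as the loading control.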

[5] = biological target: HCV NS5B (CΔ21) (Hepatitis C virus genotype 1b, UniProt P26663); assay: Fluorescence quenching binding assay; details: for time to binding equilibrium with NS5B (fluorescence quenched): data not shown
[6] = tested on: tumor suppressor protein, p53; assay: p53 expression; assay type: cell-based; details: cells not given
[7] = tested on: p53 expression in peripheral blood mononuclear cells (PBMC); assay: p53 expression in peripheral blood mononuclear cells; assay type: cell-based

Row | SMILES | pIC50 [1] | inhibition of HCV RNA replication [2] | effect on cell growth [3] | IC50, inhibition of NS5B RdRp activity in vitro [1] | IC90 [1] [µM] | viral replication reduced (first statement, Fig. 4 B, C) ([4]; 50 μM) [%] | inhibition at 100 µM [4] [%] | HCV replication inhibited, judged by HCV RNA level ([2]; 50 μM) [%] | HCV replication reduced [2] | pKd [5] | time to binding equilibrium with NS5B (fluorescence quenched) [5] [min] | effect on tumor suppressor protein p53 [6] | effect on p53 expression [7] | cytotoxicity in MH14 cell [3] | inhibition of NS5B expression ([4]; 10 μM, MH14 cells, 48 h) [%] | NS5B expression by Western blot ([4]; 50 μM, MH14 cells, 48 h) | HCV replication inhibited, judged by HCV RNA level ([2]; 10 μM) [%] | influence on cell viability [3] | toxicity [3]
1 | O=C(O)c1ccc(O)c(O)c1 [Compound 1, 3,4-dihydroxybenzoic acid] | 3.40 | inhibited HCV RNA replication only at very high concentrations | enhanced cellular proliferation |  |  |  |  |  |  |  |  |  |  |  |  |  |  |  | 
2 | O=C(O)c1ccc(O)cc1 [Compound 2, 4-hydroxybenzoic acid] |  | inhibited HCV RNA replication only at very high concentrations | enhanced cellular proliferation | did not inhibit |  |  |  |  |  |  |  |  |  |  |  |  |  |  | 
3 | O=c1cc(-c2ccc(O)c(O)c2)oc2cc(O)cc(O)c12 [Compound 3, luteolin] | 4.95 |  |  |  | 52 | ~50 | > 90 | 50 | approximately 80% | 4.50 | ≤ 1 | strongly up-regulate | no effect | comparable high cytotoxicity |  |  |  |  | 
4 | COc1cc(O)c2c(c1)oc(=O)c1c3cc(O)c(O)cc3oc21 [Compound 4, wedelolactone] | 5.11 |  |  | indistinguishable | 32 |  |  | 80 |  | 4.61 | ≤ 1 |  |  |  | > 80 | could not detect the expression of NS5B | 30 | no influence on cell viability | toxic
5 | O=c1cc(-c2ccc(O)cc2)oc2cc(O)cc(O)c12 [Compound 5, apigenin] | 3.76 |  |  |  |  | ~50 | > 90 | 50 | ~90% | 3.91 | ≤ 1 | strongly up-regulate | no effect | comparable high cytotoxicity |  |  |  | no influence on cell viability | toxic
